Source: PubChem BioAssay (Broad Institute)
F508del corr: F508del CFTR correction, initial screen, CFBE line, single point | CFBE cells, YFP halide quenching; stimulated with forskolin plus potentiator P3; % fluorescence drop versus neutral controls | activity (quench increase), % at 7.58 µM | 0.36% of 350,000 active;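 active means mean added fluorescence quench of at least 8% versus neutral control, with both replicates also reaching 8%; inconclusive means only one of the mean or replicate conditions met; inactive means mean below 8% and not both replicates reaching 8%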;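 further: cells transiently co-express mutant CFTR-F508del with the halide-sensitive YFP; corrector assay measuring rescue of mutant channel to the surface after 24 h compound exposure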
E-selectin induc: E-selectin induction in HUVECs, primary screen, imaging, HUVEC, immunofluorescence imaging, single point; normalized: neutral wells 0, TNF-alpha wells 100; 0.37% of 260,000 active; P16581; activation, % at 7.58 µM;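 active means mean E-selectin-positive cell signal at least 10% of the positive control, reached in at least 60% of replicates, without over 20% cell loss; inconclusive means no rule given, readout overlaps actives, possibly toxicity-flagged; inactive means the rest, including those meeting only one limit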
Target sequence (P16581 whole entry, looked up): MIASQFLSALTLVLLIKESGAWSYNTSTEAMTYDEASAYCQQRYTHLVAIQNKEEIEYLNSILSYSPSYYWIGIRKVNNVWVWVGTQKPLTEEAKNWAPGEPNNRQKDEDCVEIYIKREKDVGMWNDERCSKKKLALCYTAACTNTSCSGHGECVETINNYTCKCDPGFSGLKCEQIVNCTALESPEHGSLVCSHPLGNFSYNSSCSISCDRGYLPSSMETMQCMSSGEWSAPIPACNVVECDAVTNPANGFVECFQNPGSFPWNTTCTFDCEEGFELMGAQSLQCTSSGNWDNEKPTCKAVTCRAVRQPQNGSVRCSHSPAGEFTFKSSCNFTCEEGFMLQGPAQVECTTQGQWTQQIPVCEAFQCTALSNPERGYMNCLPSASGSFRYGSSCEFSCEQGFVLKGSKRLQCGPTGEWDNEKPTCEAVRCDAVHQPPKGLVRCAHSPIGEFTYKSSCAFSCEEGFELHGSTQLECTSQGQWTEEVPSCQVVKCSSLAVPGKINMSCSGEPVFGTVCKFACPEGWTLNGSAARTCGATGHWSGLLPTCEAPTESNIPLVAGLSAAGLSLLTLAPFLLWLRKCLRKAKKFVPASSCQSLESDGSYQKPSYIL
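Test system – human umbilical vein endothelial cells (HUVEC), E-selectin induction · Input – 3,000 HUVEC seeded per well · Buffer or medium – EGM-2, gelatin · Compound dosing – single-point compound dose · Detection – immunofluorescence imaging · Measure – percent E-selectin-positive cells · Controls – TNF-alpha high, DMSO low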
DENV2 CPE rescue: inhibitors of DENV2 cytopathic effect, primary screen, cell-based, plate reader, single concentration; DENV2-infected cells, cytopathic effect rescue; CPE inhibition, % at 9.99 µM; 1.7% of 350,000 active; AID 651640, 2012; in the data active means CPE inhibition above about 20%, passing the limit was not always enough; inconclusive means no clear call, values can overlap the other calls; tested in BHK-21 cells
miR-122 sensor: miR-122 Renilla sensor signal increase in Huh7, primary screen, miR-122 inhibitor project, cell-based, single point, plate reader | Huh7 miR-122 Renilla luciferase sensor, 48 h; neutral wells = 0, positive control = 100 | activation (reporter increase), % at 12.5 µM | 0.3% of 340,000 active;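 active means mean replicate activation score at least 90 and every replicate individually at or above 90; inconclusive means only one of the two criteria met; inactive means neither criterion met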;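 further: higher luciferase means less miR-122 activity so hits act as miR-122 inhibitors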
GSIS activator: GLuc luminescence reporter in INS-1E cells, primary screen for activators of glucose-dependent secretion of insulin | INS-1E GLuc reporter insulin secretion, 2-3 h | activation, % at 16.6 µM | 0.61% of 370,000 active | AID 743287, 2014;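 active means lowest replicate activation of at least 40%, so every replicate reaches that level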
ERAP1 HTS inh: human ERAP1 aminopeptidase inhibitors, primary screen, biochemical, single point, plate reader | recombinant ERAP1, Leu-AMC fluorescence, 60 min | inhibition, % at 10.7 µM | 0.15% of 340,000 active | AID 652197, 2013;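 active means mean replicate inhibition of at least 30%, or all replicates individually reaching that 30% level; inactive means mean below 30% and not every replicate reaching it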
Numbers stand for hits; ! = not confirmed by another sample. Hits are enriched below; roughly 2.6% of the tested compounds scored in any of these assays.

Cc1noc(C)c1NC(=O)Nc1ccc2c(c1)C(=O)N([C@H](C)CO)C[C@@H](C)[C@@H](CN(C)C(=O)Nc1ccccc1)OCCCC[C@@H](C)O2 was read as F508del corr inactive, E-selectin induc inactive, DENV2 CPE rescue 23, miR-122 sensor inactive, GSIS activator inactive and ERAP1 HTS inh inactive.
`C[C@@H]1CCCCO[C@H](CN(C)S(=O)(=O)c2cccs2)[C@@H](C)CN([C@@H](C)CO)C(=O)c2cc(NC(=O)CCC(F)(F)F)ccc2O1` gave F508del corr inactive, E-selectin induc inactive, DENV2 CPE rescue inconclusive, miR-122 sensor inactive, GSIS activator inactive and ERAP1 HTS inh inactive.
Screening CN1C(=O)[C@H]2[C@@H](c3ccc(F)cc3)N3C(=O)c4ccccc4NC(=O)[C@@]3(C)[C@H]2C1=O returned miR-122 sensor 95.
O=C(NCc1cccs1)C1(S(=O)(=O)c2ccccc2)CC=CC1 was read as F508del corr inactive, E-selectin induc inactive, DENV2 CPE rescue inactive, miR-122 sensor inactive, GSIS activator inactive and ERAP1 HTS inh inactive.
For C[C@H](CO)N1C[C@H](C)[C@@H](CN(C)CC2CCCCC2)Oc2ccc(NC(=O)C3CCCCC3)cc2C1=O the results were F508del corr inactive, DENV2 CPE rescue 23, miR-122 sensor inactive, GSIS activator inactive and ERAP1 HTS inh inactive.
C[C@H]1CN([C@@H](C)CO)S(=O)(=O)c2ccc(Br)cc2O[C@@H]1CN(C)S(=O)(=O)c1ccccc1F was read as F508del corr inactive, E-selectin induc inactive, DENV2 CPE rescue 36!, miR-122 sensor inactive, GSIS activator inactive and ERAP1 HTS inh inactive.
`C[C@@H]1CN([C@@H](C)CO)C(=O)CCCn2cc(nn2)CO[C@H]1CN(C)C(=O)Nc1cccc2ccccc12` gave F508del corr inactive, E-selectin induc inactive, DENV2 CPE rescue 91!, miR-122 sensor inactive, GSIS activator inactive and ERAP1 HTS inh inactive.
Screening COc1ccc(NC(=O)N2CC(=O)N3[C@@H](CO)[C@H](c4ccc(C#CCC5CCCC5)cc4)[C@@H]3C2)cc1 returned F508del corr inactive, E-selectin induc inactive, DENV2 CPE rescue 23, GSIS activator inactive and ERAP1 HTS inh inactive.
For COCCCNCC(O)COc1cccc2[nH]c(C)cc12 (stereo not drawn) the results were DENV2 CPE rescue inactive, GSIS activator inactive and ERAP1 HTS inh 32.
For CCNC(=O)C[C@H]1CC[C@H]2[C@@H](COc3ccc(NS(C)(=O)=O)cc3C(=O)N2C)O1 the results were F508del corr inactive, E-selectin induc inactive, DENV2 CPE rescue inactive, miR-122 sensor inactive, GSIS activator inactive and ERAP1 HTS inh inactive.
C[C@@H]1CN([C@H](C)CO)C(=O)c2cc(NS(=O)(=O)c3ccc(F)cc3)ccc2O[C@@H](C)CCCCO[C@@H]1CN(C)S(=O)(=O)c1ccccc1 was read as F508del corr inactive, E-selectin induc inactive, DENV2 CPE rescue inactive, miR-122 sensor inactive, GSIS activator inactive and ERAP1 HTS inh inactive.
COc1ccc(NC(=O)Nc2ccc3c(c2)C(=O)N([C@@H](C)CO)C[C@@H](C)[C@H](CN(C)C(=O)Nc2ccccc2)OCCCC[C@H](C)O3)cc1 was read as F508del corr inactive, DENV2 CPE rescue inactive, miR-122 sensor inactive, GSIS activator inactive and ERAP1 HTS inh inactive.
For O=C(Nc1ccc(F)cc1)N1CC(=O)N2[C@@H](CO)[C@H](c3ccc(C#CC4CC4)cc3)[C@@H]2C1 the results were F508del corr inactive, E-selectin induc inactive, DENV2 CPE rescue inactive, GSIS activator inactive and ERAP1 HTS inh inactive.
Screening CCOc1cc(S(=O)(=O)Nc2cc(C)cc(C)c2)ccc1Cl returned miR-122 sensor 118 and GSIS activator inactive.
`C/C=C/c1ccc([C@H]2[C@@H](CO)N(C(=O)CC)C23CN(C(=O)c2ccccc2)C3)cc1` gave F508del corr inactive, E-selectin induc inactive, DENV2 CPE rescue 29, GSIS activator inactive and ERAP1 HTS inh inactive.
COc1ccccc1C(=O)Nc1ccc2c(c1)OC[C@H](C)N(C(C)=O)C[C@H](C)[C@H](OC)CN(C)C2=O was read as F508del corr inactive, E-selectin induc inactive and GSIS activator inactive.
Screening CC1(C)Cc2nc3sc4c(SCC(=O)NCc5ccco5)ncnc4c3cc2CO1 returned miR-122 sensor inactive.
CCC(=O)N1CC2(C1)[C@H](c1ccc(-c3ccc(F)cc3)cc1)[C@@H](CO)N2S(C)(=O)=O was read as F508del corr inactive, E-selectin induc inactive, DENV2 CPE rescue inactive, GSIS activator inactive and ERAP1 HTS inh inactive.
Screening CCN1CCN(CCc2nc3cc(NC(=O)COc4ccc(Cl)cc4)ccc3n2C)CC1 returned F508del corr inactive, E-selectin induc inactive, DENV2 CPE rescue 25, miR-122 sensor inactive, GSIS activator inactive and ERAP1 HTS inh inactive.
For C[C@H]1CCCCO[C@H](CN(C)C(=O)CCCN(C)C)[C@@H](C)CN([C@@H](C)CO)C(=O)c2cc(NS(=O)(=O)c3cccs3)ccc2O1 the results were F508del corr inactive, E-selectin induc inactive, DENV2 CPE rescue 23.3, GSIS activator inactive and ERAP1 HTS inh inactive.
For C[N+]1(CC(O)COCC2COc3ccccc3O2)CCOCC1 (stereo not drawn) the results were F508del corr inactive, DENV2 CPE rescue inactive, miR-122 sensor inactive, GSIS activator inactive and ERAP1 HTS inh 104.
Screening O=C(Cc1cccnc1)N[C@H]1CC[C@H](CCNS(=O)(=O)c2ccccc2Cl)O[C@H]1CO returned F508del corr inactive, E-selectin induc inactive and GSIS activator inactive.
`C[C@@H]1CN([C@H](C)CO)C(=O)c2cccc(NC(=O)Nc3ccccc3)c2O[C@@H]1CN(C)S(=O)(=O)c1ccccc1` gave F508del corr inactive, E-selectin induc 255, DENV2 CPE rescue inactive, miR-122 sensor inactive, GSIS activator inactive and ERAP1 HTS inh inactive.
For Cc1c(Cl)c(C(=O)N2CCCC2)nn1C the results were DENV2 CPE rescue 121.2, GSIS activator inactive and ERAP1 HTS inh inactive.
`CCCNC(=O)Nc1ccc2c(c1)C(=O)N(C)C[C@H](OC)[C@@H](C)CN(C(=O)c1ccccc1F)[C@H](C)CO2` gave F508del corr inactive, E-selectin induc inactive, DENV2 CPE rescue inactive and GSIS activator inactive.
For Cc1nc2ccccc2c2oc(C(=O)NCCCN3CCCC3=O)cc12 the results were F508del corr inactive, E-selectin induc inactive, DENV2 CPE rescue inactive, miR-122 sensor inactive, GSIS activator inactive and ERAP1 HTS inh inactive.
COc1ccc(OC)c(S(=O)(=O)N2CCN(c3c(C)cccc3C)CC2)c1 was read as F508del corr inactive, E-selectin induc inactive, DENV2 CPE rescue 26.9, miR-122 sensor inactive and ERAP1 HTS inh inactive.
`C[C@H](CO)N1C[C@H](C)[C@@H](CN(C)C)Oc2c(NC(=O)C3CCOCC3)cccc2C1=O` gave F508del corr inactive, E-selectin induc inactive, DENV2 CPE rescue 40, miR-122 sensor inactive, GSIS activator inactive and ERAP1 HTS inh inactive.
For COc1ccc(CN(C)C[C@H]2Oc3ccc(NC(=O)c4ccncc4)cc3C(=O)N([C@H](C)CO)C[C@@H]2C)cc1 the results were F508del corr inactive, E-selectin induc 47, DENV2 CPE rescue inactive, miR-122 sensor inactive, GSIS activator inactive and ERAP1 HTS inh inactive.
COc1ccc(NC(=O)N(C)C[C@H]2Oc3ccc(NC(=O)Cn4cnnn4)cc3CC(=O)N([C@@H](C)CO)C[C@@H]2C)cc1 was read as F508del corr inactive, DENV2 CPE rescue 56, miR-122 sensor inactive, GSIS activator inactive and ERAP1 HTS inh inactive.
For C[C@@H]1CN([C@H](C)CO)C(=O)Cc2cc(NC(=O)Nc3ccccc3)ccc2O[C@@H]1CN(C)Cc1ccc(Oc2ccccc2)cc1 the results were F508del corr inactive, E-selectin induc inactive, DENV2 CPE rescue inactive, miR-122 sensor inactive, GSIS activator inactive and ERAP1 HTS inh inactive.
